From ChEMBL document CHEMBL3232933, “Pyrazole-5-carboxamides, novel inhibitors of receptor for advanced glycation end products (RAGE)” (Eur J Med Chem, 2014)
Calls of active or inactive are those of the source. The calls are words filed in the database; no cut-off is given here.

Columns and labels:
[1] = target: T1, Advanced glycosylation end product-specific receptor (Homo sapiens, UniProt Q15109); test: Inhibition of biotinylated human RAGE assessed as bound amyloid beta level at 20 uM after 60 mins by ELISA relative to control
Procedure, shortened: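 Biotinylated human RAGE (1 µg), Aβ1-42 oligomers (aged in PBS for 24 h at 4 °C) and compound at a single fixed level were co-incubated in TBS-T with 2.5% BSA on streptavidin plates for 60 min at ambient temperature. Bound Aβ was detected with HRP-4G8, TMB and A450. % inhibition is given as mean ± SD of duplicate experiments.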

[2] = target: T1, Advanced glycosylation end product-specific receptor; test: Inhibition of biotinylated human RAGE assessed as bound amyloid beta level after 60 mins by ELISA
[3] = Kinetic solubility of the compound in PBS at pH 7.4 by nephelometric analysis; format: physicochemical; conditions: read-out: Kinetic_solubility
Procedure, shortened: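 Kinetic solubility was measured on the HCl salt, added from a DMSO stock, in triplicate experiments.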

Mus musculus [4] = test: Antialzheimer activity in ICR mouse injected with human amyloid beta (1 to 42) assessed as reduction of human amyloid beta (1 to 42) level in brain at 25 mg/kg, ip administered 20 mins prior to human amyloid beta (1 to 42) injection measured after 30 mins relative to control; format: functional; design: scale not given: the % may be the effect or the level left; conditions: route intraperitoneal
Procedure, shortened: (§1)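 Male ICR mice, 3 months old (25 g, n = 4), got one i.p. dose of 25 mg/kg or vehicle. After 20 min, human Aβ1-42 in PBS was injected into the tail vein and circulated for 30 min. Human Aβ was then measured in brain extracts and plasma. Values are means ± SD.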

Mus musculus [5] = test: Antialzheimer activity in ICR mouse injected with human amyloid beta (1 to 42) assessed as increase in human amyloid beta (1 to 42) level in plasma at 25 mg/kg, ip administered 20 mins prior to human amyloid beta (1 to 42) injection measured after 30 mins relative to control; format: functional; conditions: route intraperitoneal; procedure, shortened: as §1
[6] = AUC in Sprague-Dawley rat at 2 mg/kg, iv; format: ADME, organism-based; design: dose 2 mg/kg, route intravenous; conditions: plasma

T1 sequence (Q15109 whole entry): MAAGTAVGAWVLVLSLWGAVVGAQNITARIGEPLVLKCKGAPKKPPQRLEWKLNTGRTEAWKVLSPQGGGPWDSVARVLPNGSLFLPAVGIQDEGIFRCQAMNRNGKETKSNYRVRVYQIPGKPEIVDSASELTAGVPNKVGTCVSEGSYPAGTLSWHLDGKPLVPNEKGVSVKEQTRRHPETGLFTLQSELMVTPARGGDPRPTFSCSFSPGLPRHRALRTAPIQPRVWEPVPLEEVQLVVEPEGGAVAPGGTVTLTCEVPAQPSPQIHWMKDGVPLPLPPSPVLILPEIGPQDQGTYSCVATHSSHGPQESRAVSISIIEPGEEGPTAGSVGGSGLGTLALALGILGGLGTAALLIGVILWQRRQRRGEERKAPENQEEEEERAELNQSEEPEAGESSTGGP

SMILES: CCCCOc1cc(OCCCN(CC)CC)ccc1NC(=O)c1cc(-c2ccc(Oc3ccc(C(F)(F)F)cc3)cc2)nn1C
- inhibition [1]: 83.1%
- IC50 [2]: 1.9 µM

SMILES: CCCCn1nc(-c2ccc(Oc3ccc(Cl)cc3)cc2)cc1C(=O)Nc1ccc(OCCCN(CC)CC)cc1
- inhibition [1]: 41.4%

SMILES: CCN(CC)CCOc1ccc(NC(=O)c2cc(-c3ccc(Oc4ccc(Cl)cc4)cc3)nn2C)cc1
- inhibition [1]: 27%

SMILES: CCCCOc1cc(OCCCN(CC)CC)ccc1NC(=O)c1cc(-c2ccc(Oc3ccc(F)c(F)c3)cc2)nn1C
- inhibition [1]: 19.9%

SMILES: CCCCOc1cc(OCCCN(CC)CC)ccc1NC(=O)c1cc(-c2ccc(Oc3cccc(F)c3)cc2)nn1C
- inhibition [1]: 37%

SMILES: CCCCOc1cc(OCCCN(CC)CC)ccc1NC(=O)c1cc(-c2ccc(Oc3ccc(Cl)cc3)cc2)nn1CC
- inhibition [1]: 44.7%

SMILES: CCCCOc1cc(OCCCN(CC)CC)ccc1NC(=O)c1cc(-c2ccc(Oc3ccc(Cl)cc3)cc2)n(CCCC)n1
- inhibition [1]: 36%

SMILES: CCCCOc1cc(OCCCN(CC)CC)ccc1NC(=O)c1cc(-c2ccc(Oc3ccc(Cl)cc3)cc2)nn1CCC
- inhibition [1]: 44.6%

SMILES: CCCCOc1cc(OCCCN(CC)CC)ccc1NC(=O)c1cc(-c2ccc(OC3CCCCC3)cc2)nn1C
- inhibition [1]: 76%
- IC50 [2]: 2.5 µM

SMILES: CCCCOc1cc(OCCCN(CC)CC)ccc1NC(=O)c1cc(-c2ccc(Oc3ccc(F)cc3)cc2)nn1C [listing 1 of 2 here]
- inhibition [1]: 79.3%

SMILES: CCCCOc1cc(OCCCN(CC)CC)ccc1NC(=O)c1cc(-c2ccc(OC)cc2)nn1C
- inhibition [1]: 32.4%

SMILES: CCCCOc1cc(OCCCN(CC)CC)ccc1NC(=O)c1cc(-c2ccc(Oc3ccccc3)cc2)nn1C
- inhibition [1]: 77%
- IC50 [2]: 5.4 µM

SMILES: CCCCOc1cc(OCCCN(CC)CC)ccc1NC(=O)c1cc(-c2ccc(Oc3ccc(C(C)(C)C)cc3)cc2)nn1C
- inhibition [1]: inactive

SMILES: CCN(CC)CCOc1cccc(Nc2nc(-c3ccc(Cl)cc3)cc(-c3ccc(Cl)cc3)n2)c1.Cl
- solubility kinetic [3]: 16.5 µM

SMILES: CCCCOc1cc(OCCCN(CC)CC)ccc1NC(=O)c1cc(-c2ccc(Oc3ccc(Cl)cc3)cc2)no1
- inhibition [1]: 32.1%

SMILES: CCCCOc1cc(OCCCN(CC)CC)ccc1NC(=O)c1cc(-c2ccc(Oc3ccccn3)cc2)nn1C
- inhibition [1]: 52.6%
- IC50 [2]: 18.9 µM

SMILES: CCCCOc1cc(OCCCN(CC)CC)ccc1NC(=O)c1cc(-c2ccc(Oc3ccc(Cl)cc3)cc2)n[nH]1
- inhibition [1]: inactive

SMILES: CCCCOc1cc(OCCCN(CC)CC)ccc1NC(=O)c1cc(-c2ccc(Oc3ccc(OC)c(F)c3)cc2)nn1C
- inhibition [1]: 34.1%

SMILES: CCCCOc1cc(OCCCN(CC)CC)ccc1NC(=O)c1cc(-c2ccc(Oc3ccc(OC)c(Cl)c3)cc2)nn1C
- inhibition [1]: 36.5%
- IC50 [2]: 5.3 µM

SMILES: CCCCOc1cc(OCCCN(CC)CC)ccc1NC(=O)c1cc(-c2ccc(Oc3ccc(F)cc3)cc2)nn1C [listing 2 of 2 here]
- Activity (Mus musculus [4]): 37.86%
- Activity (Mus musculus [5]): 4.01%
- AUC [6]: 8560 ng·h/mL

SMILES: CCN(CC)CCOc1cccc(Nc2nc(-c3ccc(Cl)cc3)cc(-c3ccc(Cl)cc3)n2)c1
- AUC [6]: 10600 ng·h/mL

SMILES: CCN(CC)CCCOc1ccc(NC(=O)c2cc(-c3ccc(Oc4ccc(Cl)cc4)cc3)nn2C)cc1
- inhibition [1]: 33.8%

SMILES: CCCCOc1cc(OCCCN(CC)CC)ccc1NC(=O)c1cc(-c2ccc(Oc3ccc(OC)cc3)cc2)nn1C
- inhibition [1]: 74.2%
- IC50 [2]: 7.8 µM

SMILES: CCCCOc1cc(OCCCN(CC)CC)ccc1NC(=O)c1cc(-c2ccc(Oc3ccccc3F)cc2)nn1C
- inhibition [1]: 29.5%

SMILES: CCCCOc1cc(OCCCN(CC)CC)ccc1NC(=O)c1cc(-c2ccc(Oc3ccc(Cl)cc3)cc2)nn1CCCC
- inhibition [1]: inactive

SMILES: CCCCOc1cc(OCCCN(CC)CC)ccc1NC(=O)c1cc(-c2ccc(Oc3ccc(Cl)cc3)cc2)n(CCC)n1
- inhibition [1]: 45.7%

SMILES: CCN(CC)CCOc1ccc(NC(=O)c2cc(-c3ccc(OC)cc3)nn2C)cc1
- inhibition [1]: 20.5%

SMILES: CCCCOc1cc(OCCCN(CC)CC)ccc1NC(=O)c1cc(-c2ccc(Oc3ccc(F)cc3)cc2)nn1C.Cl
- solubility kinetic [3]: 80.3 µM

SMILES: CCN(CC)CCCOc1ccc(NC(=O)c2cc(-c3ccc(OC)cc3)nn2C)cc1
- inhibition [1]: 20.5%

SMILES: CCCCOc1cc(OCCCN(CC)CC)ccc1NC(=O)c1cc(-c2ccc(Oc3ccc(Cl)cc3)cc2)nn1C
- inhibition [1]: 49.7%

SMILES: CCCCOc1cc(OCCCN(CC)CC)ccc1NC(=O)c1cc(-c2ccc(OC)cc2)n[nH]1
- inhibition [1]: inactive
